Measurements: ChEMBL document CHEMBL5143677, “Small molecule NSAID derivatives for impairing powerhouse in cancer cells” (Bioorg Med Chem, 2022)
The source made the active and inactive calls. The calls are words filed in the database; no cut-off is given here.

Key:
[1] = Cytotoxicity against human RPE-1 cells assessed as reduction in cell viability measured after 24 hrs by MTT assay; format: toxicity, cell-based; details: RPE-1 cells (TERT-RPE1)
MCF7 [2] = assay: Cytotoxicity against human MCF7 cells assessed as reduction in cell viability measured after 24 hrs by MTT assay; format: functional, cell-based; details: MCF7, 24 h
MCF7 [3] = assay: Induction of ROS generation in human MCF7 cells assessed as increase in green fluorescence measured after 24 hrs by H2DCFDA dye based confocal microscopy relative to control; format: functional
Method in brief: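 After 24 h treatment, MCF7 cells stained with H2DCFDA, which reacts with sub-cellular ROS to give green fluorescent DCF; imaged by confocal microscopy; green signal expressed as fold over non-treated control cells.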

MCF7 [4] = assay: Induction of apoptosis in human MCF7 cells assessed as reduction in caspase-3 expression measured after 24 hrs by Western blot analysis; format: functional, cell-based
Method in brief: (§1)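 MCF7 cells treated 24 h; whole-cell proteins separated by gel electrophoresis and Bcl-2 and caspase-3 detected by Western blot, compared with control cells.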

MCF7 [5] = assay: Induction of mitochondrial outer membrane damage in human MCF7 cells assessed as morphological changes by measuring appearance of fragmented punctate structure at IC50 measured after 24 hrs by mitotracker red based confocal microscopy; format: cell-based
MCF7 [6] = assay: Induction of apoptosis in human MCF7 cells assessed as reduction in Bcl-2 expression measured after 24 hrs by Western blot analysis; format: functional, cell-based; method in brief: as §1
MCF7 [7] = assay: Induction of apoptosis in human MCF7 cells assessed as increase in red fluorescence at IC50 measured after 24 hrs by propidium iodide staining based confocal laser scanning microscopy; format: functional, cell-based
Method in brief: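 Following 24 h treatment, MCF7 cells incubated with propidium iodide, which binds DNA of apoptotic and necrotic cells; red fluorescence read by confocal microscopy against non-treated cells.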

MCF7 [8] = assay: Induction of ROS generation in human MCF7 cells assessed as increase in red fluorescence at IC50 measured after 24 hrs by MitoSox dye based confocal microscopy; format: functional, cell-based
Method in brief: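 MCF7 cells exposed 24 h, then stained with MitoSox, which gives red fluorescence with sub-cellular superoxide; signal compared with non-treated control cells by confocal microscopy.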

MCF7 [9] = assay: Induction of mitochondrial outer membrane damage in human MCF7 cells assessed as increase in mitochondrial depolarization by measuring reduction in red fluorescence measured after 24 hrs by TMRM dye based confocal microscopy; format: cell-based
Method in brief: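 Mitochondrial damage probe: after 24 h exposure MCF7 cells loaded with TMRM, which stains undamaged mitochondria and is effluxed after damage; red fluorescence read by confocal microscopy against non-treated cells.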

MCF7 [10] = assay: Induction of mitochondrial outer membrane damage in human MCF7 cells assessed as increase in mitochondrial depolarization by measuring increase in green fluorescence measured after 24 hrs by JC1 dye based confocal microscopy; format: cell-based
Method in brief: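 MCF7 cells treated 24 h, then incubated with JC1 (green monomer emission 525 nm, red aggregate 590 nm); confocal imaging, depolarization expressed as J-monomer:J-aggregate ratio versus non-treated control.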

MCF7 [11] = assay: Induction of mitochondrial outer membrane damage in human MCF7 cells assessed as morphological changes by measuring elongated mitochondria at IC50 measured after 24 hrs by mitotracker red based confocal microscopy; format: cell-based
MCF7 [12] = assay: Induction of mitochondrial outer membrane damage in human MCF7 cells assessed as morphological changes by measuring appearance of threadlike structure at IC50 measured after 24 hrs by mitotracker red based confocal microscopy; format: cell-based

SMILES: COc1ccc2c(c1)c(CC(=O)OCCCCC[P+](c1ccc(F)cc1)(c1ccc(F)cc1)c1ccc(F)cc1)c(C)n2C(=O)c1ccc(Cl)cc1
- IC50 at 24 h [1]: 11.2 µM
- IC50 (MCF7 [2]): 25.7 µM

SMILES: COc1ccc2c(c1)c(CC(=O)OCCCCC[P+](c1ccc(C)cc1)(c1ccc(C)cc1)c1ccc(C)cc1)c(C)n2C(=O)c1ccc(Cl)cc1
- IC50 at 24 h [1]: 10.2 µM
- IC50 (MCF7 [2]): 5.8 µM

SMILES: CC(C)Cc1ccc(C(C)C(=O)OCCCCC[P+](c2ccccc2)(c2ccccc2)c2ccccc2)cc1 (stereo not drawn)
- fold change (FC) (MCF7 [3]): 3.2
- Activity (MCF7 [4]): Active
- IC50 at 24 h [1]: > 40 µM
- IC50 (MCF7 [2]): 10.3 µM
- Activity (MCF7 [5]): Active
- Activity (MCF7 [6]): Active
- Activity (MCF7 [7]): Active
- Activity (MCF7 [8]): Active
- Activity (MCF7 [9]): Active
- Activity (MCF7 [10]): Active

SMILES: Cc1ccc([P+](CCCCCOC(=O)C(C)c2ccc(CC(C)C)cc2)(c2ccc(C)cc2)c2ccc(C)cc2)cc1 (stereo not drawn)
- IC50 at 24 h [1]: > 40 µM
- IC50 (MCF7 [2]): 25.6 µM

SMILES: CC(C)Cc1ccc(C(C)C(=O)O)cc1 (stereo not drawn) [IBUPROFEN]
- fold change (FC) (MCF7 [3]): 1.3
- Activity (MCF7 [11]): Active
- IC50 at 24 h [1]: > 40 µM
- IC50 (MCF7 [2]): > 50 µM
- Activity (MCF7 [12]): Active
- Activity (MCF7 [9]): Active
- Activity (MCF7 [10]): Active

SMILES: COc1ccc([P+](CCCCCOC(=O)Cc2c(C)n(C(=O)c3ccc(Cl)cc3)c3ccc(OC)cc23)(c2ccc(OC)cc2)c2ccc(OC)cc2)cc1
- IC50 at 24 h [1]: 35.2 µM
- IC50 (MCF7 [2]): 4.5 µM

SMILES: CC(C)Cc1ccc(C(C)C(=O)OCCCCC[P+](c2ccc(F)cc2)(c2ccc(F)cc2)c2ccc(F)cc2)cc1 (stereo not drawn)
- IC50 at 24 h [1]: 35 µM
- IC50 (MCF7 [2]): > 50 µM

SMILES: COc1ccc2c(c1)c(CC(=O)OCCCCC[P+](c1ccccc1)(c1ccccc1)c1ccccc1)c(C)n2C(=O)c1ccc(Cl)cc1
- fold change (FC) (MCF7 [3]): 2.4
- Activity (MCF7 [4]): Active
- IC50 at 24 h [1]: 22 µM
- IC50 (MCF7 [2]): 1 µM
- Activity (MCF7 [5]): Active
- Activity (MCF7 [6]): Active
- Activity (MCF7 [7]): Active
- Activity (MCF7 [8]): Active
- Activity (MCF7 [9]): Active
- Activity (MCF7 [10]): Active

SMILES: COc1ccc2c(c1)c(CC(=O)O)c(C)n2C(=O)c1ccc(Cl)cc1 [INDOMETHACIN]
- fold change (FC) (MCF7 [3]): 2.4
- Activity (MCF7 [4]): Active
- Activity (MCF7 [11]): Active
- IC50 at 24 h [1]: > 40 µM
- IC50 (MCF7 [2]): > 50 µM
- Activity (MCF7 [6]): Active
- Activity (MCF7 [12]): Active
- Activity (MCF7 [9]): Active
- Activity (MCF7 [10]): Active

SMILES: COc1ccc([P+](CCCCCOC(=O)C(C)c2ccc(CC(C)C)cc2)(c2ccc(OC)cc2)c2ccc(OC)cc2)cc1 (stereo not drawn)
- IC50 at 24 h [1]: > 40 µM
- IC50 (MCF7 [2]): 32 µM
